48 sequences from the EternaBench riboswitch data can be followed below.

As usually defined, the apparent Kd is the concentration giving half-maximal binding under the conditions of the assay.

The subject of this data set is MS2 coat protein. The data set is described as follows: apparent Kd, MS2 coat protein; higher = weaker binding; RNA-MaP array; FMN 200 µM where present. An outline of the steps:
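Green signal was scaled to red-channel RNA signal and control-cluster median Fmax, and the apparent Kd was taken as the median of filtered per-cluster binding-curve fits. The binding series used SNAP-549-labelled MS2 coat protein from 0.7 or 1.5 nM, doubling to 3 µM, on designs transcribed by stalled E. coli RNA polymerase on Illumina sequencing-chip clusters. Each series ran without and then with constant ligand in 100 mM Tris-HCl pH 7.5, 80 mM KCl, 4 mM MgCl2, BSA, DTT, yeast tRNA and Tween-20.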

[1] abbreviates: designed as: OFF switch for flavin mononucleotide, no ligand.
[2] abbreviates: ligand present: flavin mononucleotide, designed as: OFF switch for flavin mononucleotide.
[3] abbreviates: designed as: ON switch for flavin mononucleotide, no ligand.
[4] abbreviates: ligand present: flavin mononucleotide, designed as: ON switch for flavin mononucleotide.

“UUUGUUUUGCAAGGAUAUGUUUAAUUUUAGUUUCCUUACACAUGAGGAUCACCCAUGUUAUACUUACAGAAGGUGCGUAAUUUG”: the “apparent Kd” value under setting [1] was 149 nM and the “apparent Kd” value under setting [2] is 136 nM.
For the sequence “GUAGCUAUCGGAGGAUAUCCUUAGCGGAAACGCACAUGAGGAUCACCCAUGUAAAUAAAUAAUUGGGAGAAGGCCGAUAGCUAC”, the “apparent Kd” value came to 107 nM under setting [3] and 16.8 nM under setting [4].
For “UUGUUUCGUCAUUAACAUGAGGAUCACCCAUGUAAAGAACCAGAGGAUAUGCAUGUUUGAUUGUAGCAGAAGGCUGAUUGUUGU”, the “apparent Kd” value was 35.8 nM under setting [3] and 33.4 nM under setting [4].
Turning to “CUUCAGUCAGGAUAUGUUAAUCUCGCCACUCCGCGAACCGGACAGAAGGGACAUGAGGAUCACCCAUGUUAAAC”, the “apparent Kd” value stood at 30.4 nM under setting [1] and 19.5 nM under setting [2].
Consider “ACAUCGUGAGACAUGAGGAUCACCCAUGUGUGAUAGUGGGCACAGGAUAUCCAGAUCUGGAAUCUGGAGAAGGGUGAUCGUUAA”, for which the “apparent Kd” value came out at 47 nM under setting [3] and 149 nM under setting [4].
For the sequence “ACAUGAGGAUCACCCAUGUAUACAUAGGAUAUUGGUGAUCAGGGAUGUUUUACAGGAUAUGUCUGCGAGAAGGAUGCAAGUACU”, the “apparent Kd” value reads like this: under setting [3], 178 nM; under setting [4], 94.7 nM.
On the same counts, the results for “UGGUACUAGGGAGGAUAUGGGAAGAUACAUGAGGAUCACCCAUGUUUAAGAAUGCCGAGAGGCAACUAGAAGGCCCUAGUACCC” are 430 nM and 19.1 nM.
On to “UAUCAUUACACGAAGGAUAUCGAUAAUUGAACAUGAGGAUCACCCAUGUGAUAUAUUUUACAGUUCGAGAAGGUCGAGGGUGAAG”, for which the “apparent Kd” value by setting is: under setting [3], 35.6 nM; under setting [4], 18 nM.
Consider “AGCUGUGGCCGAGGAUAUCUAUCCCAAAUAACCGAAAUAUAAUCGGACAUGAGGAUCACCCAUGUAGAGAAGGCGGUCUCAGCA”, for which the “apparent Kd” value under setting [2] is 35.1 nM.
With “UGUAUGGACAGAGGAUAUGCCGAUAGGCUCUACUAUCGAAGAAUCCUCACAUGAGGAUCACCCAUGUAGAAGGCUGUCCAUACU”, the “apparent Kd” value runs as follows: under setting [1], 18.1 nM; under setting [2], 41.3 nM.
Regarding “CGAUCUUCAGUCAGGAUAUGCUGGCACGAAGAGUUGUAGAAGGGACAUGAGGAUCACCCAUGUCGGACGUUGUA”, the “apparent Kd” value reads like this: under setting [1], 19 nM; under setting [2], 17.4 nM.
On the same counts, the results for “UUCAGCUCGUCAGGAUAUACGUCACUGCGUCAGCAGUGUGGUAAGAUCACAUGAGGAUCACCCAUGUAGAAGGGACGAGCUGAU” are 13.7 nM and 235 nM.
Regarding “CCACGUCACAUGAACAUGAGGAUCACCCAUGUAACUAGACAUGAGGAUAUGGAUCCUAAUUGGAUCCAGAAGGCAUGGACGUGG”, the “apparent Kd” value by setting is: under setting [3], 168 nM; under setting [4], 29.2 nM.
As for “UUGUAGUACGUAGGAUAUCAUUGAGGGUCACCCUGAGAAGGACGUGAGGACAUGAGGAUCACCCAUGUGGAUCACCCAUGUCAU”, the “apparent Kd” value is, setting by setting: under setting [1], 282 nM; under setting [2], 549 nM.
Consider “GCGUAUGAAAAUAUGUCUGAGGGCAGAAGGCACAUGAGGAUCACCCAUGUAACGAUCUCUUCAAGUGAGGAUAUGUGCUCAUUG”, for which the “apparent Kd” value is 31.8 nM under setting [1] and 113 nM under setting [2].
Regarding “UGAGAGUCAGGAUAUCGAAGGUAGUGGAGAGGAGUGUGGUACGAGAAGGGACAUGAGGAUCACCCAUGUAGGUG”, the “apparent Kd” value runs as follows: under setting [1], 322 nM; under setting [2], 276 nM.
As for “ACGCUCAGAGGAUAUACAUGAGGAUCACCCAUGUGUUACCGAGGAGUACGGUCGUCACGUAGAAGGCUGGGUAA”, the “apparent Kd” value is 17.9 nM under setting [1] and 63.2 nM under setting [2].
As for “CUUUUACAUGAGGAUCACCCAUGUUAUGGCGGGUCAGGAUAUAGAUCGGAUGCGUUCUGUCUAGAAGGGACAUGUU”, the “apparent Kd” value reads like this: under setting [3], 52.2 nM; under setting [4], 33.4 nM.
For “UGUAUGGACAGAGGAUAUGCCGAUAGGAUCUACUAUCGAAGAAUCCUCACAUGAGGAUCACCCAUGUAGAAGGCUGUCCAUACC”, the “apparent Kd” value reads like this: under setting [1], 8.57 nM; under setting [2], 36.8 nM.
With “GGGUACAUCGGAGGAUAUCAUGUAAAUACAUGAGGAUCACCCAUGUCGAUGGAGACAUCGGAGCUUGAGAAGGCCGAUGUACCG”, the “apparent Kd” value by setting is: under setting [3], 36.2 nM; under setting [4], 6.49 nM.
On the same counts, the results for “UGUUGUAUUACAGGAUAUCUAUGAUUUUUUUUUAGAGAAGGGUAUUCACAUGAGGAUCACCCAUGUAUAUACGAGGAAGUUGUG” are 51.4 nM and 62 nM.
For the sequence “UCUAUGCAGACCCUUAUAAAACAUGAGGAUCACCCAUGUGAGAGAAGGGCCUAACGGCAGAGAAGGCAGGAUAUCUUAUGAUGG”, the “apparent Kd” value was found to be 7.46 nM under setting [1] and 12.9 nM under setting [2].
As to “GUAAUUUAUAGAGGAUAUUGACAUGAGGAUCACCCAUGUAUUUGGGAGUGUUCACUGAAUUCUUACGAGAAGGCUAUAAAAUAC”, the “apparent Kd” value reads like this: under setting [1], 307 nM; under setting [2], 213 nM.
Consider “AGUAUGUACGCAGGAUAUACAUGAGGAUCACCCAUGUGGAACAGUGUAGUACUAGUUGAUCCUCAGUAGAAGGGCGGUCGAAUA”, for which the “apparent Kd” value under setting [1] is 63.6 nM and the “apparent Kd” value under setting [2] stood at 46.4 nM.
Regarding “GCCCGGGCUAACAUGAGGAUCACCCAUGUGUUAUACUUAAUAUAGGAUAUGUUUAUACUUUUUGGGCAGAAGGAUGGCCCGGGC”, the “apparent Kd” value worked out at 68.2 nM under setting [3] and 61.7 nM under setting [4].
Take “CCGGAAAUAGAGGAUAUAGUACUGGAUACAGUACUAGAAGGCUAUACAUGAGGAUCACCCAUGUGUCCUACCGG”: the “apparent Kd” value is, setting by setting: under setting [1], 16 nM; under setting [2], 32.4 nM.
Take “UCUCAACAUGAGGAUCACCCAUGUGAGGAUAUGAUGCAGCAGUGGUCUACGCUGUGCAUCAGAAGGCACAUGUG”: the “apparent Kd” value stood at 137 nM under setting [1] and 48.2 nM under setting [2].
Take “CUACCUUAUGAGAAGGCGGUCAUGAAACAUGAUCGAGGAUAUCAUGUAAACAUGAGGAUCACCCAUGUAUGGGUAUUAUGGUAU”: the “apparent Kd” value is, setting by setting: under setting [3], 146 nM; under setting [4], 26.4 nM.
As to “GUCCUACAUGAGGAUCACCCAUGUCAGGAUAUGUAGCGUCCGGGCGAUAAGGCUCGGAGCAGAAGGGACAGGUG”, the “apparent Kd” value under setting [1] was 14.2 nM and the “apparent Kd” value under setting [2] turned out to be 16.2 nM.
On to “GUUUUACAUGAGGAUCACCCAUGUGAGGAUAUAUUGUUAUUUUUGAUAUUUUUUGGUGGUAGAAGGCGCGUGAU”, for which the “apparent Kd” value is, setting by setting: under setting [1], 36.4 nM; under setting [2], 32.7 nM.
On to “UUUAAUUUAAUUAAGAUCACAUGAGGAUCACCCAUGUAAUUAUAGGAUAUCAGCUCGUUUAGAGCUGAGAAGGAUAAUUACAUA”, for which the “apparent Kd” value worked out at 78.9 nM under setting [1] and 53.4 nM under setting [2].
On to “GGAUGACAAAGUCAUCCAAUACGACAUGAGGAUCACCCAUGUUAGGAUAUGCUACUCAAAGAGUAGCAGAAGGACAUGUGCCUU”, for which the “apparent Kd” value under setting [1] was 23.7 nM and the “apparent Kd” value under setting [2] worked out at 33.4 nM.
As for “GCACAUGGCAUAGGAUAUAGAACUUUACUUUAUAUAGGUAGUUACACUUAACUAGAAGGAUGUUACAUGAGGAUCACCCAUGUU”, the “apparent Kd” value under setting [3] came out at 25.4 nM and the “apparent Kd” value under setting [4] is 20 nM.
Turning to “GACUCGUAAGUGAGGAUAUGGCUGUGCAGCUACAGCCAGAAGGCACAUGAGGAUCACCCAUGUGAUGGAAUUUU”, the “apparent Kd” value under setting [1] is 15.9 nM and the “apparent Kd” value under setting [2] came to 30.6 nM.
Regarding “AUUUUACAUGAGGAUCACCCAUGUUUUGGCGGGUCAGGAUAUAGAUCGGAUGAGUUCUGGCUAGAAGGGACAUGUA”, the “apparent Kd” value is, setting by setting: under setting [3], 54 nM; under setting [4], 106 nM.
On the same counts, the results for “UGGUACUAGGGAGGAUAUGGGAAUAUACAUGAGGAUCACCCAUGUUUAAGAAUGCCGAGAGGCAACUAGAAGGCCCUAGUACCU” are 11.1 nM and 4.85 nM.
Regarding “GUAACUCAUGUAGGAUAUGCAUGGCGAAGCUACGCAGAAGGACAUGAGGAUCACCCAUGUUCUAGCGUCUGAGUACAGAUGCAA”, the “apparent Kd” value runs as follows: under setting [1], 60.2 nM; under setting [2], 436 nM.
Consider “AUUAUACAUGAGGAUCACCCAUGUCAACAAAGUCGAGGAUAUGGGCAAAUAAAAUAAGAACCAGAAGGCGAAUAAU”, for which the “apparent Kd” value by setting is: under setting [3], 238 nM; under setting [4], 61 nM.
“GGGCCGGUGGAGAAGGAGCUUGCGAAACGCAUGCUAGGAUAUCCACAUGAGGAUCACCCAUGUGGGAAUAUCUGAUUUUCACAG”: the “apparent Kd” value was 3.82 nM under setting [1] and 4.76 nM under setting [2].
As to “AUCAGCUCGUCAGGAUAUACGUCACUGCGUCAGCAGUGUGGUAAGAUCACAUGAGGAUCACCCAUGUAGAAGGGACGAGCUUAU”, the “apparent Kd” value by setting is: under setting [1], 13.8 nM; under setting [2], 260 nM.
On to “AAAACUGGAGGAUAUACAUGAGGAUCACCCAUGUGUGGAUGAGCUGUGUCGGCGUCACGUAGAAGGCCACAAAA”, for which the “apparent Kd” value was 40.5 nM under setting [1] and 47.5 nM under setting [2].
In the case of “GUGCACACUCGAGGAUAUCGGAGUUUUCUUCUUCGAGAAGGCGAUUCGUGCCGUGUUAUUUUGGACAUGAGGAUCACCCAUGUG”, the “apparent Kd” value under setting [3] amounted to 93.3 nM and the “apparent Kd” value under setting [4] amounted to 34.5 nM.
The like results for “AUUUAUGGCCAGAAGGACAUGAGGAUCACCCAUGUAGGAUAUGGACGAUUUUACUCGGCGGUUCGUUUAGGAAGCACCGGCGGU” were, in that order, 8.58 nM and 5.91 nM.
With “GUGACGAUGUAAGGAUAUGCUGAGGAAUACUCAGCAGAAGGUACAUGAGGAUCACCCAUGUAAAUAAUAAUAAAUAAACGUCAC”, the “apparent Kd” value is 15.2 nM under setting [1] and 24.1 nM under setting [2].
On the same counts, the results for “UGUGCGUAUGUGAGGAUAUGCUGGUCCUUGGCUCGGCAGAAGGCACAUGAGGAUCACCCAUGUGGUGUCGUACG” are 75.5 nM and 199 nM.
On the same counts, the results for “UGGUAGUCAGGAUAUACGAACAUGUCGCCAGAUGUCAAGGUACAUGAGGAUCACCCAUGUAGAAGGGACUAGAA” are 44.5 nM and 48.2 nM.
In the case of “GACGGAUGUAUAGGAUAUGCUGAGGAAUACUCAGCAGAAGGAUACAUGAGGAUCACCCAUGUAACCGUCAAUAAUAAUAAUAAU”, the “apparent Kd” value is, setting by setting: under setting [1], 15.7 nM; under setting [2], 29.9 nM.
On the same counts, the results for “UUAUUAAGUGUGAGGAUAUGCUGGUCCUUGGAUCAGCAGAAGGCACAUGAGGAUCACCCAUGUACAUUAUUUUA” are 35 nM and 247 nM.
